From ChEMBL document CHEMBL2010803, “Novel NSAID 1-acyl-4-cycloalkyl/arylsemicarbazides and 1-acyl-5-benzyloxy/hydroxy carbamoylcarbazides as potential anticancer agents and antioxidants” (Eur J Med Chem, 2012)
The source made the active and inactive calls. The rule behind the calls is not given here.

Experiments:
[1] = tested on: Respiratory syncytial virus; assay: Antiviral activity against RSV infected in human cervix carcinoma cells assessed as inhibition of virus-induced cytopathic effect at 0.32 to 100 uM; format: functional, organism-based
Procedure, shortened: (§1)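 Confluent cell cultures were infected with 100 CCID50 of virus in the presence of test compound at 100, 40, 8, 1.6 and 0.32 μM. Cytopathic effect was scored once it was complete in untreated infected controls.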

Coxsackievirus B4 [2] = assay: Antiviral activity against Coxsackievirus B4 infected in human cervix carcinoma cells assessed as inhibition of virus-induced cytopathic effect at 0.32 to 100 uM; format: functional, organism-based; procedure, shortened: as §1
L1210 = assay: Cytostatic activity against mouse L1210 cells after 2 days by coulter counter analysis; format: functional, cell-based; conditions: L1210, 48 h
Procedure, shortened: (§2)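 300,000–500,000 cells/ml mixed 1:1 with compound dilutions and incubated at 37 °C for 2 days (L1210) or 3 days (CEM, HeLa). Cell number counted with a Coulter counter; HeLa trypsinized before counting.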

CCRF-CEM = assay: Cytostatic activity against human CEM cells after 3 days by coulter counter analysis; format: functional, cell-based; conditions: 72 h; procedure, shortened: as §2
HeLa = assay: Cytostatic activity against human HeLa cells after 3 days by coulter counter analysis; format: functional, cell-based; conditions: 72 h; procedure, shortened: as §2
HCT-116 = assay: Cytostatic activity against human HCT116 cells after 72 hrs by MTT assay; format: functional, cell-based; conditions: HCT-116, 72 h
Procedure, shortened: (§3)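 Monolayers in DMEM with 10% FBS, 2 mM L-glutamine and penicillin/streptomycin, 37 °C, 5% CO2. Seeded at 1–3 × 10^4 cells/ml, then compound added in tenfold dilutions (10⁻⁸–10⁻⁴ M) for 72 h. MTT read at 570 nm; percent growth taken against time-zero and untreated controls. IC50 by linear regression; quadruplicate, at least two experiments.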

MCF7 = assay: Cytostatic activity against human MCF7 cells after 72 hrs by MTT assay; format: functional, cell-based; conditions: MCF7, 72 h; procedure, shortened: as §3
NCI-H460 = assay: Cytostatic activity against human NCI-H460 cells after 72 hrs by MTT assay; format: functional, cell-based; conditions: NCI-H460, 72 h; procedure, shortened: as §3
HaCaT = assay: Cytostatic activity against human HaCaT cells after 72 hrs by MTT assay; format: ADME, cell-based; procedure, shortened: as §3
Human alphaherpesvirus 1 = assay: Antiviral activity against HSV1 KOS infected in human lung fibroblast assessed as inhibition of virus-induced cytopathic effect at 0.32 to 100 uM; format: functional, organism-based; procedure, shortened: as §1
Human alphaherpesvirus 2 = assay: Antiviral activity against HSV2 G infected in human lung fibroblast assessed as inhibition of virus-induced cytopathic effect at 0.32 to 100 uM; format: functional, organism-based; conditions: strain G; procedure, shortened: as §1
Vaccinia virus = assay: Antiviral activity against Vaccinia virus infected in human lung fibroblast assessed as inhibition of virus-induced cytopathic effect at 0.32 to 100 uM; format: functional, organism-based; conditions: Orthopoxvirus vaccinia
[3] = tested on: Vesicular stomatitis virus; assay: Antiviral activity against VSV infected in human lung fibroblast assessed as inhibition of virus-induced cytopathic effect at 0.32 to 100 uM; format: functional, organism-based
Human respirovirus 3 = assay: Antiviral activity against Parainfluenza virus 3 infected in african green monkey Vero cells assessed as inhibition of virus-induced cytopathic effect at 0.32 to 100 uM; format: functional, organism-based; procedure, shortened: as §1
[4] = tested on: Mammalian orthoreovirus 1; assay: Antiviral activity against Reovirus-1 infected in african green monkey Vero cells assessed as inhibition of virus-induced cytopathic effect at 0.32 to 100 uM; format: functional, organism-based; procedure, shortened: as §1
Sindbis virus = assay: Antiviral activity against Sindbis virus infected in african green monkey Vero cells assessed as inhibition of virus-induced cytopathic effect at 0.32 to 100 uM; format: functional, organism-based; procedure, shortened: as §1
Coxsackievirus B4 [5] = assay: Antiviral activity against Coxsackievirus B4 infected in african green monkey Vero cells assessed as inhibition of virus-induced cytopathic effect at 0.32 to 100 uM; format: functional, organism-based; procedure, shortened: as §1
Punta Toro virus = assay: Antiviral activity against Punta Toro virus infected in african green monkey Vero cells assessed as inhibition of virus-induced cytopathic effect at 0.32 to 100 uM; format: functional, organism-based; procedure, shortened: as §1
[6] = tested on: Vesicular stomatitis virus; assay: Antiviral activity against Vesicular stomatitis virus infected in human cervix carcinoma cells assessed as inhibition of virus-induced cytopathic effect at 0.32 to 100 uM; format: functional, organism-based
Procedure, shortened: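 Confluent human cervix carcinoma (HeLa) cultures received 100 CCID50 of VSV together with the compound at 100, 40, 8, 1.6 or 0.32 μM. Cytopathicity was read at the point of full CPE in infected, untreated control wells.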

Felid alphaherpesvirus 1 = assay: Antiviral activity against Feline herpesvirus infected in feline CRFK cells assessed as inhibition of virus-induced cytopathic effect at 0.32 to 100 uM; format: functional, organism-based; procedure, shortened: as §1
Feline coronavirus = assay: Antiviral activity against Feline coronavirus infected in feline CRFK cells assessed as inhibition of virus-induced cytopathic effect at 0.32 to 100 uM; format: functional, organism-based; procedure, shortened: as §1
Influenza A virus [7] = assay: Antiviral activity against Influenza A virus H1N1 infected in MDCK cells assessed as inhibition of virus-induced cytopathic effect at 0.32 to 100 uM; format: functional, organism-based
Procedure, shortened: (§4)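 Confluent MDCK monolayers were infected in the presence of the compound at 100, 40, 8, 1.6 and 0.32 μM. Viral cytopathicity was scored once it was complete in untreated infected control cultures.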

Influenza A virus [8] = assay: Antiviral activity against Influenza A virus H3N2 infected in MDCK cells assessed as inhibition of virus-induced cytopathic effect at 0.32 to 100 uM; format: functional, organism-based; procedure, shortened: as §4
Influenza B virus = assay: Antiviral activity against Influenza B virus infected in MDCK cells assessed as inhibition of virus-induced cytopathic effect at 0.32 to 100 uM; format: functional, organism-based; procedure, shortened: as §4
[9] = tested on: Human immunodeficiency virus 1; assay: Antiviral activity against HIV1 3B infected in human CEM cells assessed as inhibition of virus-induced CEM giant cell formation at 0.32 to 100 uM after 4 days; format: functional, organism-based; conditions: CCRF-CEM
Procedure, shortened: (§5)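 CEM cells (~3 × 10^5 cells/cm³) exposed to 100 CCID50/ml of virus and seeded into wells holding compound dilutions. Incubated 4 days at 37 °C, then giant cell formation examined microscopically.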

[10] = tested on: Human immunodeficiency virus 2; assay: Antiviral activity against HIV2 ROD infected in human CEM cells assessed as inhibition of virus-induced CEM giant cell formation at 0.32 to 100 uM after 4 days; format: functional, organism-based; conditions: ISOLATE ROD, CCRF-CEM; procedure, shortened: as §5
[11] = tested on: Radical scavenging activity; assay: Antioxidant activity assessed as DPPH free radical scavenging activity at 100 uM after 20 mins by spectrophotometric analysis; format: functional
Procedure, shortened: (§6)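 0.05 mM DPPH in absolute ethanol mixed with an equal volume of compound in DMSO (final 100 μM). Shaken and left 20 or 60 min, then absorbance read at 517 nm and percent activity calculated. Three replicates, averaged.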

[12] = tested on: Radical scavenging activity; assay: Antioxidant activity assessed as DPPH free radical scavenging activity at 100 uM after 60 mins by spectrophotometric analysis; format: functional; procedure, shortened: as §6
[13] = Antioxidant activity assessed as inhibition of AAPH-induced linoleic acid lipid peroxidation by measuring conjugated diene hydroperoxide level; format: functional; set-up: concentration or dose not given beside the values
Procedure, shortened: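 Linoleic acid sodium salt (10 μL of 16 mM) in 0.05 M phosphate buffer pH 7.4 at 37 °C. Oxidation started under air with 50 μL of 40 mM AAPH. Conjugated diene hydroperoxide formation followed as absorbance rise at 234 nm; control contains the same DMSO level. At least triplicate.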

Glycine max = assay: Inhibition of soybean LOX assessed as conversion of sodium linoleate to 13- hydroperoxylinoleic acid at 100 uM
[14] = dose or concentration not given here

Row | Structure (SMILES) | inhibition [1] | inhibition (Coxsackievirus B4 [2]) | IC50 (CCRF-CEM) | IC50 (HCT-116) | IC50 (MCF7) | IC50 (NCI-H460) | IC50 (HaCaT) | inhibition (Human alphaherpesvirus 1) | inhibition (Human alphaherpesvirus 2) | inhibition (Vaccinia virus) | inhibition [3] | inhibition (Human respirovirus 3) | inhibition [4] | inhibition (Sindbis virus) | inhibition (Coxsackievirus B4 [5]) | inhibition (Punta Toro virus) | inhibition [6] | inhibition (Felid alphaherpesvirus 1) | inhibition (Feline coronavirus) | inhibition (Influenza A virus [7]) | further results
1 | CC(C(=O)NNC(=O)NC1CCCCC1)c1cccc(Oc2ccccc2)c1 (configuration not stated) | inactive | inactive | 53 µM | 22 µM | 17 µM | 24 µM | 19 µM | inactive | inactive | inactive | inactive | inactive | inactive | inactive | inactive | inactive | inactive | inactive | inactive | inactive | IC50 (L1210): 35 µM; IC50 (HeLa): 48 µM; inhibition (Influenza A virus [8]): inactive; inhibition (Influenza B virus): inactive; inhibition [9]: inactive; inhibition [10]: inactive; Activity [11]: 19%; Activity [12]: 22%; inhibition [13, 14]: 63%; inhibition (Glycine max): 13%
2 | CC(C(=O)NNC(=O)NC1CCCC1)c1cccc(Oc2ccccc2)c1 (configuration not stated) | inactive | inactive | 73 µM | 36 µM | 20 µM | 33 µM | 18 µM | inactive | inactive | inactive | inactive | inactive | inactive | inactive | inactive | inactive | inactive | inactive | inactive | inactive | IC50 (L1210): 55 µM; IC50 (HeLa): 39 µM; inhibition (Influenza A virus [8]): inactive; inhibition (Influenza B virus): inactive; inhibition [9]: inactive; inhibition [10]: inactive; Activity [11]: 16%; Activity [12]: 19%; inhibition [13, 14]: 21%; inhibition (Glycine max): inactive
3 | CC(C(=O)NNC(=O)NCc1ccccc1)c1cccc(Cc2ccccc2)c1 (configuration not stated) | inactive | inactive | 49 µM | 24 µM | 12 µM | 28 µM | 25 µM | inactive | inactive | inactive | inactive | inactive | inactive | inactive | inactive | inactive | inactive | inactive | inactive | inactive | IC50 (L1210): 31 µM; IC50 (HeLa): 94 µM; inhibition (Influenza A virus [8]): inactive; inhibition (Influenza B virus): inactive; inhibition [9]: inactive; inhibition [10]: inactive; Activity [11]: 3%; Activity [12]: 9%; inhibition [13, 14]: 48%; inhibition (Glycine max): inactive
4 | CC(C(=O)NNC(=O)NCC1CCCCC1)c1cccc(Cc2ccccc2)c1 (configuration not stated) | inactive | inactive | 20 µM | 16 µM | 18 µM | 18 µM | 12 µM | inactive | inactive | inactive | inactive | inactive | inactive | inactive | inactive | inactive | inactive | inactive | inactive | inactive | IC50 (L1210): 22 µM; inhibition (Influenza A virus [8]): inactive; inhibition (Influenza B virus): inactive; inhibition [9]: inactive; inhibition [10]: inactive; Activity [11]: 5%; Activity [12]: 12%; inhibition [13, 14]: 61%; inhibition (Glycine max): 9%
5 | CC(C)Cc1ccc(C(C)C(=O)NNC(=O)NC(c2ccccc2)c2ccccc2)cc1 (configuration not stated) | inactive | inactive | 23 µM | 13 µM | 6 µM | 16 µM | 13 µM | inactive | inactive | inactive | inactive | inactive | inactive | inactive | inactive | inactive | inactive | inactive | inactive | inactive | IC50 (L1210): 20 µM; inhibition (Influenza A virus [8]): inactive; inhibition (Influenza B virus): inactive; inhibition [9]: inactive; inhibition [10]: inactive; Activity [11]: inactive; Activity [12]: inactive; inhibition [13, 14]: 74%; inhibition (Glycine max): 46%
6 | CC(C(=O)NNC(=O)NC1CCCC1)c1cccc(Cc2ccccc2)c1 (configuration not stated) | inactive | inactive | 66 µM | 33 µM | 19 µM | 38 µM | 50 µM | inactive | inactive | inactive | inactive | inactive | inactive | inactive | inactive | inactive | inactive | inactive | inactive | inactive | IC50 (HeLa): 43 µM; inhibition (Influenza A virus [8]): inactive; inhibition (Influenza B virus): inactive; inhibition [9]: inactive; inhibition [10]: inactive; Activity [11]: 4%; Activity [12]: 12%; inhibition [13]: inactive; inhibition (Glycine max): inactive
